The record followed here is ChEMBL document CHEMBL1926667, “The synthesis of 2-nitroaryl-1,2,3,4-tetrahydroisoquinolines, nitro-substituted 5,6-dihydrobenzimidazo[2,1-a]isoquinoline N-oxides and related heterocycles as potential bioreducible substrates for the enzymes NAD(P)H: quinone oxidoreductase 1 and E. coli nitroreductase” (Bioorg Med Chem Lett, 2011).

In data set [1] the target is NAD(P)H dehydrogenase [quinone] 1 (Homo sapiens) (UniProt P15559). Put plainly: Activation of human NQO1 assessed as specific activity per mg of protein at 100 uM by measuring decrease in substrate concentration by HPLC analysis. In a few lines: (§1)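 Reduction by human NQO1 or E. coli NR followed by the disappearance of substrate over time; specific activity is the rate of substrate reduction at 37 °C. Relative activity is the specific activity compared with CB-1954.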

In data set [2] the test system is Escherichia coli. The experiment in a line: Activation of Escherichia coli nitroreductase assessed as specific activity per mg of protein at 100 uM by measuring decrease in substrate concentration by HPLC analysis. In a few lines: as §1
The test system of data set [3] is Escherichia coli. The experiment in a line: Activation of Escherichia coli nitroreductase assessed as decrease in substrate concentration at 100 uM by HPLC analysis relative to CB-1954. In a few lines:
as §1

In data set [4] the target is NAD(P)H dehydrogenase [quinone] 1 (Homo sapiens) (UniProt P15559). The experiment in a line: Activation of human NQO1 assessed as decrease in substrate concentration at 100 uM by HPLC analysis relative to CB-1954. In a few lines:
as §1

For data set [5] the target is unchanged. Put plainly: Activation of human NQO1 assessed as specific activity per mg of protein at 50 uM by measuring decrease in substrate concentration by HPLC analysis. In a few lines: (§2)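 Used for poorly soluble substrates: 50 µM compound in buffer (10 mM phosphate, pH 7) with 10% DMSO, incubated with human NQO1 or E. coli NR at 37 °C. Substrate disappearance was monitored over time. Rates assume a 50 µM starting concentration and no DMSO effect on the enzyme. Relative activity is compared with CB-1954.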

Data set [6] is described as follows: Solubility of the compound at 100 uM in sodium phosphate buffer with 10% DMSO and 500 uM NADH at pH 7. The format is physicochemical. The conditions noted are these: pH 7, 100 µM.
Data set [7] deals with Escherichia coli. Put plainly: Activation of Escherichia coli nitroreductase assessed as specific activity per mg of protein at 50 uM by measuring decrease in substrate concentration by HPLC analysis. In a few lines: as §2
Data set [8] relates to Escherichia coli. Put plainly: Activation of Escherichia coli nitroreductase assessed as specific activity per mg of protein at 50 uM by measuring decrease in substrate concentration by HPLC analysis relative to CB-1954. In a few lines:
as §2

The target in data set [9] is NAD(P)H dehydrogenase [quinone] 1 (Homo sapiens) (UniProt P15559). The experiment in a line: Activation of human NQO1 assessed as specific activity per mg of protein at 50 uM by measuring decrease in substrate concentration by HPLC analysis relative to CB-1954. In a few lines: as §2
Data set [10] deals with Escherichia coli. The experiment in a line: Activation of Escherichia coli nitroreductase assessed as specific activity per mg of protein at 100 uM by measuring decrease in NADH concentration. In a few lines:
(§3)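 Human NQO1 or E. coli NR reduction followed by the fall in NADH concentration over time; specific activity is the rate of reduction per enzyme at 37 °C. Relative values are the specific activity compared with CB-1954.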

Data set [11] concerns Escherichia coli. The experiment in a line: Activation of Escherichia coli nitroreductase assessed as decrease in NADH concentration at 100 uM relative to CB-1954. In a few lines: as §3
A short description of data set [12]: Solubility of the compound in 10 mM phosphate buffer with 10% DMSO at pH 7. The format is physicochemical.

Chain of NAD(P)H dehydrogenase [quinone] 1 (Homo sapiens) (P15559 whole entry): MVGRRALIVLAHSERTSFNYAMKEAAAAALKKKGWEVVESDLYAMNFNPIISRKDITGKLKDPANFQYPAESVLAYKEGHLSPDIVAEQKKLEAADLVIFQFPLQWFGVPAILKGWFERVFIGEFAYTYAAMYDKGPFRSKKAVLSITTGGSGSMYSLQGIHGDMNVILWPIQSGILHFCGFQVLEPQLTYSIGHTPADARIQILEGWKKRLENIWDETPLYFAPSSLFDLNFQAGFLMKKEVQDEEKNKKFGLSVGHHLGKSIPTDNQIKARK

For the compound `NC(=O)c1cc(N2CC2)c([N+](=O)[O-])cc1[N+](=O)[O-]`, the Activity (10'-3umol/min) in data set [1] came to 6.2. For the same compound, the Activity in the data set on Escherichia coli [2] was 1.86 µmol/min.

Regarding `O=[N+]([O-])c1cc(C(F)(F)F)c2c(c1)[n+]([O-])c1n2CCc2c-1cccc2[N+](=O)[O-]`, the Activity (in [1]; with Escherichia coli [2]) was less than 0.001 µmol/min in each case. Further, the fold change (FC) in the data set on Escherichia coli [3] was less than 0.001; in data set [4], less than 0.16.

For the compound `O=[N+]([O-])c1ccc2c(c1)CN(c1c([N+](=O)[O-])cc([N+](=O)[O-])cc1C(F)(F)F)CC2`, the Activity was 0.076 µmol/min in data set [5] and 2.39 µmol/min with Escherichia coli [7]. Further, the solubility result in [6] is “Insoluble”. In addition, the fold change (FC) in the data set with Escherichia coli [8] turned out to be 1.3; in [9], 12.3.

With `NC(=O)c1cc2c(cc1[N+](=O)[O-])[n+]([O-])c1n2CCc2c-1cccc2[N+](=O)[O-]`, the Activity (in data set [1]; in the data set with Escherichia coli [2]) was less than 0.001 µmol/min throughout. The fold change (FC) was less than 0.001 in the data set on Escherichia coli [3] and less than 0.16 in [4].

On to `O=[N+]([O-])c1ccc2c(c1)[n+]([O-])c1n2CCc2ccccc2-1`, for which the Activity in data set [1] amounted to 0.016 µmol/min; in the data set on Escherichia coli [2], 0.5 µmol/min. The fold change (FC) with Escherichia coli [3] was determined as 0.3; in [4], 2.6.

Regarding `O=C(O)c1cc([N+](=O)[O-])c(N2CCc3ccccc3C2)c([N+](=O)[O-])c1`, the Activity is less than 0.001 µmol/min in data set [1] and 0.02 µmol/min in the data set with Escherichia coli [2]. In addition, the fold change (FC) in the data set with Escherichia coli [3] was 0.01; in [4], less than 0.16.

As to `NC(=O)c1cc([N+](=O)[O-])cc2c1n1c([n+]2[O-])-c2ccccc2CC1`, the Activity in [1] is less than 0.001 µmol/min; in the data set on Escherichia coli [10] it was 1.62 µmol/min. The fold change (FC) is less than 0.16 in data set [4] and 0.9 in the data set with Escherichia coli [11].

For the compound `O=[N+]([O-])c1cnc2c(c1)[n+]([O-])c1n2CCc2ccccc2-1`, the values for the Activity (in data set [1]; with Escherichia coli [2]) were 0.17 µmol/min and 54 µmol/min, respectively. For the same compound, the fold change (FC) came to 29 with Escherichia coli [3] and 27.4 in data set [4].

Consider `O=[N+]([O-])c1cnc(N2CCc3ccccc3C2)c([N+](=O)[O-])c1`, for which the values for the Activity (in [1]; in the data set on Escherichia coli [2]) were 0.013 µmol/min and 1.49 µmol/min, respectively. In addition, the fold change (FC) is 0.8 in the data set with Escherichia coli [3] and 2.1 in data set [4].

For the compound `O=[N+]([O-])c1cc([N+](=O)[O-])c(N2CCc3ccccc3C2)c(C(F)(F)F)c1`, the Activity in data set [1] turned out to be 0.11 µmol/min; with Escherichia coli [2], 41.5 µmol/min. For the same compound, the figures for the fold change (FC) (with Escherichia coli [3]; in data set [4]) were 22.3 and 17.7, respectively.

As to `O=[N+]([O-])c1ccc2c(c1)[n+]([O-])c1n2CCc2c-1cccc2[N+](=O)[O-]`, the Activity in [1] is less than 0.001 µmol/min; in the data set with Escherichia coli [10] it was 1.51 µmol/min. In addition, the fold change (FC) in [4] is less than 0.16; in the data set on Escherichia coli [11] it was 0.8.

`O=[N+]([O-])c1ccc2c(c1)-c1n(c3ccc([N+](=O)[O-])cc3[n+]1[O-])CC2`: the values for the Activity (in data set [1]; with Escherichia coli [10]) were less than 0.001 µmol/min and 1.3 µmol/min, respectively. The values for the fold change (FC) (in [4]; with Escherichia coli [11]) were less than 0.16 and 0.6, respectively.

Regarding `NC(=O)c1cc([N+](=O)[O-])c(N2CCc3ccccc3C2)c([N+](=O)[O-])c1`, the Activity (in [1]; in the data set with Escherichia coli [2]) was less than 0.001 µmol/min in each case. In addition, the fold change (FC) in the data set on Escherichia coli [3] is less than 0.001; in data set [4], less than 0.16.

On to `O=[N+]([O-])c1cc([N+](=O)[O-])c(N2CCc3c(cccc3[N+](=O)[O-])C2)c(C(F)(F)F)c1`, for which, in data set [12], the solubility result is given as “Insoluble”.

On to `NC(=O)c1cc2c(cc1[N+](=O)[O-])[n+]([O-])c1n2CCc2ccccc2-1`, for which the Activity (in data set [1]; in the data set with Escherichia coli [2]) was less than 0.001 µmol/min in each case. In addition, the results for the fold change (FC) (in the data set with Escherichia coli [3]; in [4]) were less than 0.001 and less than 0.16, respectively.

`NC(=O)c1cc(N2CCc3ccccc3C2)c([N+](=O)[O-])cc1[N+](=O)[O-]`: the Activity in [1] came out at 0.042 µmol/min; in the data set with Escherichia coli [2], 4.4 µmol/min. Also, the fold change (FC) in the data set with Escherichia coli [3] worked out at 2.4; in data set [4] it was 6.8.

For the compound `NC(=O)c1cc([N+](=O)[O-])cc([N+](=O)[O-])c1N1CCc2ccccc2C1`, the Activity in data set [1] worked out at 0.053 µmol/min; in the data set with Escherichia coli [10], 2.82 µmol/min. In addition, the fold change (FC) in [4] was 8.6; with Escherichia coli [11] it was 1.5.

Take `O=[N+]([O-])c1ccc(N2CCc3ccccc3C2)c([N+](=O)[O-])c1`: the Activity in data set [1] is less than 0.001 µmol/min; with Escherichia coli [2], 0.44 µmol/min. In addition, the results for the fold change (FC) (in the data set on Escherichia coli [3]; in data set [4]) were 0.2 and less than 0.16, respectively.

In the case of `O=C(O)c1cc([N+](=O)[O-])cc([N+](=O)[O-])c1N1CCc2ccccc2C1`, the Activity in [1] is 0.011 µmol/min; with Escherichia coli [2] it was 4.22 µmol/min. In addition, the fold change (FC) worked out at 2.3 in the data set on Escherichia coli [3] and 1.8 in data set [4].
